Source: the RNAGym collection of RNA variant scans (doi:10.1002/anie.201605470)

B1: Osa-1-4 twister ribozyme (parent)
chain: CCGCCUAACACUGCCAAUGCCGGUCCCAAGCCCGGAUAAAAGUGGAGGGGGCGG

Variants of: B1
Assay: self-cleavage, relative activity (ratio to wild type); higher = more cleavage; co-transcriptional
Method in brief: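 The 48 positions downstream of the cleavage site in a 54-nucleotide Oryza sativa twister ribozyme template were synthesised at 97 % wild-type base and 1 % of each other base. The template was transcribed in vitro at 37 °C for 2 h, with self-cleavage allowed during transcription. Reads with or without upstream sequence after deep sequencing marked cleavage status, and relative activity is fraction cleaved normalised to wild type.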

Row | Variant | self-cleavage
1 | A41G C14U | 0.24
2 | A41G C14G | 0.14
3 | A41G C14A | 0.07
4 | G42C | 0.4
5 | G42A | 0.84
6 | A41U G45A | 0.25
7 | A41U G45U | 0.12
8 | A41U G45C | 0.06
9 | A41G G22U | 0.27
10 | A41G G22A | 0.48
11 | A41G G22C | 0.05
12 | A41C G53A | 0.73
13 | A41C G53U | 0.28
14 | A41C G53C | 0.08
15 | G42C G48A | 0.05
16 | G42C G48C | 0.07
17 | G42C G48U | 0.04
18 | A41U G22A | 1
19 | A41U G22C | 0.1
20 | A41U G22U | 0.85
21 | A41U G47C | 0.11
22 | A41U G47U | 0.25
23 | A41U G47A | 0.27
24 | A41U A7U | 0.11

Row | Variant | self-cleavage
25 | A41U A7G | 0.31
26 | A41U A7C | 0.03
27 | A41G A7G | 0.14
28 | A41G A7C | 0.05
29 | A41G A7U | 0.08
30 | A41U C11A | 0.79
31 | A41U C11U | 0.9
32 | A41U C11G | 0.45
33 | A41G G45C | 0.05
34 | A41G G45U | 0.09
35 | A41G G45A | 0.09
36 | A41U C20A | 0.85
37 | A41U C20G | 0.19
38 | A41U C20U | 0.95
39 | A41G C33U | 0.12
40 | A41G C33A | 0.07
41 | A41G C33G | 0.1
42 | A41G G34C | 0.16
43 | A41G G34A | 0.41
44 | A41G G34U | 0.18
45 | A41U U43C | 0.33
46 | A41U U43A | 0.81
47 | A41U U43G | 0.32
48 | A41G G35A | 0.57

Row | Variant | self-cleavage
49 | A41G G35C | 0.15
50 | A41G G35U | 0.51
51 | A41C U12A | 0.97
52 | A41C U12C | 0.55
53 | A41C U12G | 0.8
54 | G42A G51U | 0.1
55 | G42A G51C | 0.06
56 | G42A G51A | 0.28
57 | G42A U18A | 0.71
58 | G42A U18C | 0.44
59 | G42A U18G | 0.66
60 | A41G C32U | 0.08
61 | A41G C32G | 0.13
62 | A41G C32A | 0.06
63 | A41G U12G | 0.21
64 | A41G U12C | 0.78
65 | A41G U12A | 0.87
66 | A41U A8C | 0.07
67 | A41U A8U | 0.25
68 | A41U A8G | 0.41
69 | A41G G50C | 0.77
70 | A41G G50A | 0.34
71 | A41G G50U | 0.91
72 | A41C U37A | 0.92

Row | Variant | self-cleavage
73 | A41C U37G | 1.02
74 | A41C U37C | 1
75 | G42A U12G | 0.09
76 | G42A U12A | 0.15
77 | G42A U12C | 0.1
78 | A41U C21G | 0.1
79 | A41U C21U | 1
80 | A41U C21A | 0.87
81 | G42A G54U | 0.8
82 | G42A G54A | 0.76
83 | G42A G54C | 0.82
84 | A41G G47U | 0.08
85 | A41G G47A | 0.1
86 | A41G G47C | 0.07
87 | G42A G50C | 0.64
88 | G42A G50A | 0.45
89 | G42A G50U | 0.83
90 | A41U G13A | 0.14
91 | A41U G13C | 0.03
92 | A41U G13U | 0.03
93 | A41U C27A | 0.18
94 | A41U C27G | 0.08
95 | A41U C27U | 0.16
96 | G42C G51C | 0.06

Row | Variant | self-cleavage
97 | G42C G51U | 0.06
98 | G42C G51A | 0.08
99 | A41G C9G | 0.22
100 | A41G C9A | 0.08
101 | A41G C9U | 0.11
102 | A41C U24C | 0.1
103 | A41C U24A | 0.13
104 | A41C U24G | 0.03
105 | A41C U43A | 0.45
106 | A41C U43G | 0.12
107 | A41C U43C | 0.22
108 | A41G C26U | 0.17
109 | A41G C26A | 0.05
110 | A41G C26G | 0.09
111 | A41U U18G | 0.86
112 | A41U U18C | 0.93
113 | A41U U18A | 0.92
114 | A41U G42C | 0.2
115 | A41U G42U | 0.15
116 | A41U G42A | 0.35
117 | A41G G44U | 0.31
118 | A41G G44A | 0.14
119 | A41G G44C | 0.39
120 | A41G C20A | 0.85

Row | Variant | self-cleavage
121 | A41G C20U | 0.85
122 | A41G C20G | 0.12
123 | A41C G50A | 0.37
124 | A41C G50U | 1
125 | A41C G50C | 0.93
126 | A41U G48A | 0.09
127 | A41U G48U | 0.07
128 | A41U G48C | 0.1
129 | A41G G23A | 0.12
130 | A41G G23C | 0.07
131 | A41G G23U | 0.06
132 | A41G G48U | 0.05
133 | A41G G48A | 0.08
134 | A41G G48C | 0.08
135 | A41U A46G | 0.07
136 | A41U A46C | 0.06
137 | A41U A46U | 0.09
138 | A41G G53A | 0.61
139 | A41G G53U | 0.25
140 | A41G G53C | 0.08
141 | A41G U18A | 0.77
142 | A41G U18G | 0.83
143 | A41G U18C | 0.74
144 | A41U C14U | 0.7

Row | Variant | self-cleavage
145 | A41U C14A | 0.13
146 | A41U C14G | 0.3
147 | A41U C25A | 0.1
148 | A41U C25G | 0.11
149 | A41U C25U | 0.91
150 | A41G A46U | 0.08
151 | A41G A46C | 0.06
152 | A41G A46G | 0.07
153 | A41U G34C | 0.47
154 | A41U G34A | 0.82
155 | A41U G34U | 0.74
156 | A41G C11A | 0.12
157 | A41G C11U | 0.34
158 | A41G C11G | 0.18
159 | G42A U43G | 0.16
160 | G42A U43A | 0.16
161 | G42A U43C | 0.11
162 | A41G C27A | 0.09
163 | A41G C27G | 0.04
164 | A41G C27U | 0.09
165 | A41G G51C | 0.09
166 | A41G G51A | 0.41
167 | A41G G51U | 0.12
